Measurements reported in ChEMBL document CHEMBL4689842, “EUbOPEN Chemogenomics Library wave 1” (2021).

Tested on: Fibroblast
Assay: Multiplex assay against human fibroblast
Type: toxicity, cell-based
Outline: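 Cells stained live at seeding with Hoechst33342, BioTracker Green Microtubule Cytoskeleton Dye, MitoTracker Red and Annexin V Alexa Fluor 680 were imaged on a CQ1 microscope at 37°C and 5% CO2 after compound addition. Their classification by CellPathfinder machine-learning gating ran from Hoechst high-intensity objects versus normal cells, to healthy, pyknosed or fragmented nuclei among normal cells, to mitotic or apoptotic among pyknosed cells. Tubulin, mitochondrial-mass and membrane-permeability phenotypes are per cents of healthy-nucleus cells.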

[1] = 12 h, 1 µM, compound concentration 1 uM, replicate 1
[2] = 12 h, 1 µM, compound concentration 1 uM, replicate 2
[3] = 12 h, 10 µM, compound concentration 10 uM, replicate 1
[4] = 12 h, 10 µM, compound concentration 10 uM, replicate 2
[5] = 24 h, 1 µM, compound concentration 1 uM, replicate 1
[6] = 24 h, 1 µM, compound concentration 1 uM, replicate 2
[7] = 24 h, 10 µM, compound concentration 10 uM, replicate 1
[8] = 24 h, 10 µM, compound concentration 10 uM, replicate 2
[9] = 48 h, 1 µM, compound concentration 1 uM, replicate 1
[10] = 48 h, 1 µM, compound concentration 1 uM, replicate 2
[11] = 48 h, 10 µM, compound concentration 10 uM, replicate 1
[12] = 48 h, 10 µM, compound concentration 10 uM, replicate 2

CC(C)[C@H](CO)Nc1nc(Nc2cccc(Cl)c2)c2ncn(C(C)C)c2n1 [PURVALANOLA]
Population Apoptotic (%) [1]: 65% | Population Fragmented Nuclei (%) [1]: 30% | Population Healthy Nuclei (%) [1]: 39% | Population Hoechst High Intensity Objects (%) [1]: 17% | Population Membrane Permeable-Phenotype (%) [1]: 20% | Population Mitochondria Different-Phenotype (%) [1]: 7% | Population Mitotic Cells (%) [1]: 35% | Population Normal (%) [1]: 82% | Population Pyknosed Nuclei (%) [1]: 30% | Population Tubulin-Different-Phenotype (%) [1]: 48% | Total Cell Count [1]: 241 | Population Apoptotic (%) [2]: 50% | Population Fragmented Nuclei (%) [2]: 8% | Population Healthy Nuclei (%) [2]: 88% | Population Hoechst High Intensity Objects (%) [2]: 10% | Population Membrane Permeable-Phenotype (%) [2]: 7% | Population Mitochondria Different-Phenotype (%) [2]: 21% | Population Mitotic Cells (%) [2]: 50% | Population Normal (%) [2]: 89% | Population Pyknosed Nuclei (%) [2]: 3% | Population Tubulin-Different-Phenotype (%) [2]: 15% | Total Cell Count [2]: 111 | Population Apoptotic (%) [3]: 65% | Population Fragmented Nuclei (%) [3]: 24% | Population Healthy Nuclei (%) [3]: 38% | Population Hoechst High Intensity Objects (%) [3]: 17% | Population Membrane Permeable-Phenotype (%) [3]: 10% | Population Mitochondria Different-Phenotype (%) [3]: 54% | Population Mitotic Cells (%) [3]: 34% | Population Normal (%) [3]: 82% | Population Pyknosed Nuclei (%) [3]: 36% | Population Tubulin-Different-Phenotype (%) [3]: 95% | Total Cell Count [3]: 143 | Population Apoptotic (%) [4]: 83% | Population Fragmented Nuclei (%) [4]: 13% | Population Healthy Nuclei (%) [4]: 79% | Population Hoechst High Intensity Objects (%) [4]: 7% | Population Membrane Permeable-Phenotype (%) [4]: 23% | Population Mitochondria Different-Phenotype (%) [4]: 95% | Population Mitotic Cells (%) [4]: 16% | Population Normal (%) [4]: 92% | Population Pyknosed Nuclei (%) [4]: 6% | Population Tubulin-Different-Phenotype (%) [4]: 98% | Total Cell Count [4]: 66 | Population Apoptotic (%) [5]: 48% | Population Fragmented Nuclei (%) [5]: 32% | Population Healthy Nuclei (%) [5]: 49% | Population Hoechst High Intensity Objects (%) [5]: 18% | Population Membrane Permeable-Phenotype (%) [5]: 24% | Population Mitochondria Different-Phenotype (%) [5]: 7% | Population Mitotic Cells (%) [5]: 51% | Population Normal (%) [5]: 81% | Population Pyknosed Nuclei (%) [5]: 18% | Population Tubulin-Different-Phenotype (%) [5]: 60% | Total Cell Count [5]: 248 | Population Apoptotic (%) [6]: 60% | Population Fragmented Nuclei (%) [6]: 8% | Population Healthy Nuclei (%) [6]: 83% | Population Hoechst High Intensity Objects (%) [6]: 6% | Population Membrane Permeable-Phenotype (%) [6]: 5% | Population Mitochondria Different-Phenotype (%) [6]: 23% | Population Mitotic Cells (%) [6]: 40% | Population Normal (%) [6]: 93% | Population Pyknosed Nuclei (%) [6]: 8% | Population Tubulin-Different-Phenotype (%) [6]: 9% | Total Cell Count [6]: 157 | Population Apoptotic (%) [7]: 72% | Population Fragmented Nuclei (%) [7]: 26% | Population Healthy Nuclei (%) [7]: 47% | Population Hoechst High Intensity Objects (%) [7]: 20% | Population Membrane Permeable-Phenotype (%) [7]: 16% | Population Mitochondria Different-Phenotype (%) [7]: 63% | Population Mitotic Cells (%) [7]: 27% | Population Normal (%) [7]: 79% | Population Pyknosed Nuclei (%) [7]: 25% | Population Tubulin-Different-Phenotype (%) [7]: 94% | Total Cell Count [7]: 145 | Population Apoptotic (%) [8]: 80% | Population Fragmented Nuclei (%) [8]: 16% | Population Healthy Nuclei (%) [8]: 65% | Population Hoechst High Intensity Objects (%) [8]: 8% | Population Membrane Permeable-Phenotype (%) [8]: 50% | Population Mitochondria Different-Phenotype (%) [8]: 100% | Population Mitotic Cells (%) [8]: 20% | Population Normal (%) [8]: 91% | Population Pyknosed Nuclei (%) [8]: 17% | Population Tubulin-Different-Phenotype (%) [8]: 100% | Total Cell Count [8]: 66 | Population Apoptotic (%) [9]: 60% | Population Fragmented Nuclei (%) [9]: 39% | Population Healthy Nuclei (%) [9]: 51% | Population Hoechst High Intensity Objects (%) [9]: 19% | Population Membrane Permeable-Phenotype (%) [9]: 23% | Population Mitochondria Different-Phenotype (%) [9]: 4% | Population Mitotic Cells (%) [9]: 40% | Population Normal (%) [9]: 80% | Population Pyknosed Nuclei (%) [9]: 9% | Population Tubulin-Different-Phenotype (%) [9]: 49% | Total Cell Count [9]: 203 | Population Apoptotic (%) [10]: 50% | Population Fragmented Nuclei (%) [10]: 23% | Population Healthy Nuclei (%) [10]: 73% | Population Hoechst High Intensity Objects (%) [10]: 8% | Population Membrane Permeable-Phenotype (%) [10]: 16% | Population Mitochondria Different-Phenotype (%) [10]: 0% | Population Mitotic Cells (%) [10]: 50% | Population Normal (%) [10]: 91% | Population Pyknosed Nuclei (%) [10]: 2% | Population Tubulin-Different-Phenotype (%) [10]: 34% | Total Cell Count [10]: 74 | Population Apoptotic (%) [11]: 85% | Population Fragmented Nuclei (%) [11]: 32% | Population Healthy Nuclei (%) [11]: 49% | Population Hoechst High Intensity Objects (%) [11]: 17% | Population Membrane Permeable-Phenotype (%) [11]: 11% | Population Mitochondria Different-Phenotype (%) [11]: 79% | Population Mitotic Cells (%) [11]: 15% | Population Normal (%) [11]: 82% | Population Pyknosed Nuclei (%) [11]: 18% | Population Tubulin-Different-Phenotype (%) [11]: 92% | Total Cell Count [11]: 131 | Population Apoptotic (%) [12]: 50% | Population Fragmented Nuclei (%) [12]: 37% | Population Healthy Nuclei (%) [12]: 60% | Population Hoechst High Intensity Objects (%) [12]: 18% | Population Membrane Permeable-Phenotype (%) [12]: 7% | Population Mitochondria Different-Phenotype (%) [12]: 59% | Population Mitotic Cells (%) [12]: 50% | Population Normal (%) [12]: 81% | Population Pyknosed Nuclei (%) [12]: 2% | Population Tubulin-Different-Phenotype (%) [12]: 96% | Total Cell Count [12]: 117
